Test results from ChEMBL document CHEMBL3351523 (Bioorg Med Chem, 2014).

How the values were obtained:
[1] = Cytotoxicity against mock-infected BHK21 cells after 48 to 96 hrs by MTT assay; format: functional; settings: Mesocricetus auratus, BHK-21
In short: (§1)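 Mock-infected MDBK (6 × 10^5 cells/mL; MEM-E, 10% horse serum, 1 mM pyruvate) or BHK (1 × 10^6 cells/mL; MEM-E, 10% FBS) cells were incubated at 37 °C, 5% CO2 with serial dilutions from 100 µM, 1:5. Viability by MTT after 48–96 h. CC50 from linear regression against untreated controls.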

Human alphaherpesvirus 1 = experiment: Antiviral activity against HSV1 infected in african green monkey Vero 76 cells assessed as reduction in plaque number after 3 days by plaque reduction assay; format: functional, organism-based; settings: Human alphaherpesvirus 1, Vero, 72 h
[2] = Selectivity index, ratio of CC50 for african green monkey Vero 76 cells to EC50 for Coxsackievirus B5; format: toxicity, cell-based; settings: read-out: Ratio CC50/EC50
In short: (§2)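 Mock-infected Vero-76 cells were tested in parallel on the same 24-well plates as the plaque assays (seeding 4 × 10^5 cells/mL, D-MEM with FBS), with serial compound dilutions at 37 °C, 5% CO2. Viability was read after 48–96 h by crystal violet staining. CC50 by linear regression; selectivity index = Vero-76 CC50/EC50 for CVB-5 or RSV.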

[3] = tested on: Respiratory syncytial virus; experiment: Antiviral activity against Respiratory syncytial virus infected in african green monkey Vero 76 cells assessed as reduction in plaque number after 5 days by plaque reduction assay; format: functional, organism-based; settings: human respiratory syncytial virus, 120 h
[4] = Cytotoxicity against mock-infected MDBK cells after 48 to 96 hrs by MTT assay; format: cell-based, Bos taurus; settings: cattle; in short: as §1
[5] = tested on: Bovine viral diarrhea virus 1; experiment: Antiviral activity against Bovine viral diarrhea virus infected in MDBK cells assessed as inhibition of virus-induced cytopathogenicity after 3 to 4 days by MTT assay; format: functional, organism-based; settings: Bovine viral diarrhea virus isolates and strains
[6] = tested on: Human immunodeficiency virus 1; experiment: Antiviral activity against HIV1 infected in human MT4 cells assessed as inhibition of virus-induced cytopathogenicity after 4 days by MTT assay; format: functional, organism-based; settings: Human immunodeficiency virus 1, MT4, 96 h
In short: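 MT-4 cells (1 × 10^4/well in RPMI) were infected acutely with HIV-1 IIIB, 100 CCID50 (m.o.i. 0.01), with serial dilutions from 100 µM, 1:5. After 4 days at 37 °C, protection from virus-induced cytopathogenicity was read by MTT. EC50 came from linear regression against untreated controls.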

Yellow fever virus = experiment: Antiviral activity against Yellow fever virus infected in BHK21 cells assessed as inhibition of virus-induced cytopathogenicity after 3 to 4 days by MTT assay; format: functional, organism-based; settings: BHK-21
Coxsackievirus B5 = experiment: Antiviral activity against Coxsackievirus B5 infected in african green monkey Vero 76 cells assessed as reduction in plaque number after 3 days by plaque reduction assay; format: functional, organism-based; settings: Enterovirus B, 72 h
[7] = Cytotoxicity against mock-infected human MT4 cells after 96 hrs by MTT assay; format: cell-based
In short: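 Exponentially growing MT-4 cells were seeded at 1 × 10^5 cells/mL in RPMI-1640 with 10% FBS and held at 37 °C, 5% CO2 with serial compound dilutions. Viability was read by MTT after 96 h. CC50 from linear regression against untreated controls.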

[8] = tested on: Vesicular stomatitis virus; experiment: Antiviral activity against Vesicular stomatitis virus infected in african green monkey Vero 76 cells assessed as reduction in plaque number after 2 days by plaque reduction assay; format: functional, organism-based; settings: 48 h
Poliovirus 1 = experiment: Antiviral activity against Poliovirus type 1 Sabin strain infected in african green monkey Vero 76 cells assessed as reduction in plaque number after 2 days by plaque reduction assay; format: functional, organism-based; settings: Enterovirus C, 48 h
[9] = Cytotoxicity against mock-infected african green monkey Vero 76 cells after 48 to 96 hrs by MTT assay; format: cell-based; settings: chlorocebus sabaeus, mock-infected Vero 76 cells
[10] = Selectivity index, ratio of CC50 for african green monkey Vero 76 cells to EC50 for Respiratory syncytial virus; format: toxicity, cell-based; settings: read-out: Ratio CC50/EC50; in short: as §2
Reovirus sp. = experiment: Antiviral activity against Reovirus type-1 infected in BHK21 cells assessed as inhibition of virus-induced cytopathogenicity after 3 to 4 days by MTT assay; format: functional, organism-based; settings: BHK-21
Vaccinia virus = experiment: Antiviral activity against Vaccinia Virus infected in african green monkey Vero 76 cells assessed as reduction in plaque number after 3 days by plaque reduction assay; format: functional, organism-based; settings: Orthopoxvirus vaccinia, 72 h

Compound	CC50 [1]	EC50 (Human alphaherpesvirus 1)	selectivity ratio [2]	EC50 [3]	CC50 [4]	EC50 [5]	EC50 [6]	EC50 (Yellow fever virus)	EC50 (Coxsackievirus B5)	CC50 at 96 h [7]	EC50 [8]	EC50 (Poliovirus 1)	CC50 [9]	selectivity ratio [10]	EC50 (Reovirus sp.)	EC50 (Vaccinia virus)
Clc1cc2nc(Cc3ccc(Br)cc3)n(C[C@@H]3CCCN4CCCC[C@H]34)c2cc1Cl	70 µM	> 100 µM	> 2	9 µM	58 µM	> 100 µM	> 100 µM	> 100 µM	50 µM	12 µM	> 100 µM	> 100 µM	> 100 µM	> 11.1	> 100 µM	> 100 µM
FC(F)(F)c1ccc2c(c1)nc(Cc1ccc(Cl)cc1)n2C[C@@H]1CCCN2CCCC[C@H]12	20 µM	> 100 µM	> 7.69	15 µM	54 µM	> 100 µM	> 100 µM	> 100 µM	13 µM	6 µM	> 100 µM	> 100 µM	> 100 µM	> 6.67	> 100 µM	> 100 µM
FC(F)(F)c1ccc2c(c1)nc(Cc1ccc(Br)cc1)n2C[C@@H]1CCCN2CCCC[C@H]12	20 µM	> 100 µM	> 1	25 µM	40 µM	> 100 µM	> 100 µM	> 100 µM	> 100 µM	13 µM	> 100 µM	> 100 µM	> 100 µM	> 4	> 100 µM	> 100 µM
Nc1ccc(Cc2nc3cc(Cl)c(Cl)cc3[nH]2)cc1	43 µM	> 100 µM	6.67	20 µM	62 µM	22 µM	> 100 µM	> 100 µM	12 µM	71 µM	> 100 µM	80 µM	80 µM	4	> 100 µM	> 100 µM
CCCCn1c(Cc2ccc(Cl)c(Cl)c2)nc2cc(C(F)(F)F)ccc21	21 µM	> 100 µM	> 8.33	9 µM	11 µM	> 100 µM	> 100 µM	> 100 µM	12 µM	> 100 µM	> 100 µM	> 100 µM	> 100 µM	> 11.1	> 100 µM	31 µM
FC(F)(F)c1ccc2c(c1)nc(C(F)(F)F)n2C[C@@H]1CCCN2CCCC[C@H]12	80 µM	> 100 µM	8.18	22 µM	≥ 100 µM	> 100 µM	> 100 µM	33 µM	11 µM	54 µM	> 100 µM	> 100 µM	90 µM	4.09	> 100 µM	> 100 µM
CCC/C=C(\CC)c1nc2ccccc2[nH]1	67 µM	> 100 µM	> 1.11	22 µM	> 100 µM	> 100 µM	> 100 µM	> 100 µM	90 µM	61 µM	> 100 µM	> 100 µM	≥ 100 µM	> 4.54	> 100 µM	> 100 µM
